High-throughput results: PubChem, several laboratories
APP 5'UTR act: activates APP 5'UTR luciferase reporter; SH-SY5Y APP 5'UTR luciferase reporter, luminescence; zero percent = DMSO vehicle wells; 190,000 tested, 1% active; activation, % at 2 µM; AID 1276;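 active = activation above a set limit, based on mean plus 3 SD of controls, cut at about 140% in these data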
STAT3 act: activators of IL-6 induced STAT3 signaling | U3A cells, IL-6 STAT3-luciferase reporter, luminescence; 100% = signal with IL-6 EC80 alone | activation (% of control), % at 5.6 µM | 190,000 tested, 0.91% active;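 active = activation above the screen-wide mean of compound activation plus 3 SD, cut at about 130% in these data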
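Detection: reporter luminescence signal / Assay system: STAT1-lacking human U3A cells, STAT3 luciferase reporter / Incubation: compound pre-incubation 1 h before IL-6, then 6 h stimulation at 37 °C / Control set: IL-6-only high control / Read-out: % activation relative to IL-6 control / Probe or stimulus: Interleukin-6, 33 ng/mL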
NF-kB expr up: NF-kB expression increase, human neuronal cells; NF-kB reporter expression; hits give high values; fold change at 12.5 µM; 190,000 tested, 1.6% active; AID 1239; in the data active = fold change above about 3.3
STAT1 act: activators of IFN-gamma induced STAT1 signaling; activation (% of control), % at 5.5 µM; NIH 3T3 STAT1-luciferase reporter, luminescence; 100% = IFN-gamma alone, no compound; 200,000 tested, 2.6% active;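 active = activation above the screen-wide mean activation plus 3 SD, cut at about 130% in these data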
STAT1 inh: reduces IFN-gamma driven STAT1 reporter signal | 200,000 tested, 0.35% active | NIH 3T3 STAT1-luciferase reporter, luminescence | AID 920 | inhibition, % at 5.5 µM;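 active = inhibition above a set limit, the mean inhibition across all tested compounds plus 3 SD, cut at about 34% in these data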
STAT3 inh: STAT3 signaling inhibition; AID 862; U3A cells, IL-6 STAT3-luciferase reporter, luminescence; host cell line lacks STAT1; inhibition, % at 5.5 µM; 190,000 tested, 0.89% active;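 active = inhibition above the mean inhibition across all screened compounds plus 3 SD, cut at about 44% in these data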
Each line names hits and unclear results; the compound was inactive in the other large screens. Rows were chosen to be rich in hits. Some 5.1% of all compounds tested hit in one or more screens of this group.

O=C(CCCN1C(=O)/C(=C/c2cccc(Br)c2)SC1=S)Nc1cccnc1	NF-kB expr up 3.4
Cc1nc2c(-c3ccccc3)c[nH]n2c(=O)c1Cc1ccccc1	STAT1 act 142
CCN1C(=O)/C(=C\C=C2/C=CC=CN2CC)SC1=S	STAT1 act 133.6
O=C(Nc1ccc(N2CCOCC2)c(Cl)c1)c1ccccc1F	NF-kB expr up 5.11, STAT1 act 137.5
COc1ccccc1OCC#CCNC1CCCCC1C (stereo not given)	none
Cc1ccc(NC(=O)c2ccc([N+](=O)[O-])o2)cc1C	STAT1 act 148.4 (no result: NF-kB expr up)
CCN(CC)S(=O)(=O)c1ccc(/C=C/C(=O)Nc2cccc(F)c2)cc1	none
Cc1cc(NS(=O)(=O)c2ccc(Nc3nc(-c4sc(C)nc4C)cs3)cc2)no1	none
C=CCn1c(-c2ccc(S(=O)(=O)N3CCOCC3)cc2)csc1=Nc1ccccc1	none
CCOC(=O)c1sc(NC(=O)c2ccc(S(=O)(=O)N3CCOCC3)cc2)cc1C	none
Cn1nc(C(=O)NC2CCCc3ccccc32)ccc1=O (stereo not given)	none
CC(=O)CSc1ncnc2c1cnn2-c1ccccc1	NF-kB expr up 7.19
COc1ccc(-c2cn3cc(C)ccc3n2)cc1OC	APP 5'UTR act 184, NF-kB expr up 5.7, STAT1 act 134
CCc1nnc(NC(=O)c2cc3c(s2)CCCCC3)s1	none (no result: NF-kB expr up)
CCN(CC)S(=O)(=O)c1ccc(N2CCOCC2)c(NCC(=O)Nc2ccc(F)cc2)c1	none
CCCC(=O)Nc1ccc2oc(-c3cncc(Br)c3)nc2c1	NF-kB expr up 3.4, STAT1 act 139
Cc1cc(NC(=O)c2noc3c2CCc2ccccc2-3)n(-c2ccccc2)n1	none
Cc1ccccc1CN1CCSc2sccc2C1=O	none
COc1cc(C)ccc1OCCCOc1ccccc1Cl	STAT1 act 144.3
CC(C)CC(=O)Nc1ccc2oc(-c3cccnc3)nc2c1	none
O=C(Nc1ccc(NC(=O)c2ccco2)nc1)c1ccccn1	none
Cc1ccc(OCC(=O)N2CCc3ccccc3C2)c([N+](=O)[O-])n1	none
CCCC(=O)N(c1ccc(C(=O)O)cc1)c1nc(-c2ccccc2)c(C)s1	none (no result: NF-kB expr up)
c1ccc(-c2ccc(-c3nc(-c4cccnc4)no3)cc2)cc1	APP 5'UTR act 135.8, NF-kB expr up 5.32, STAT1 act 137.4
O=C(Nc1ccc(Br)cn1)c1ccc2nccnc2c1	STAT1 act 149 (no result: NF-kB expr up)
Cc1cc2n(n1)C(c1c[nH]c3ccccc13)Nc1ccccc1-2 (stereo not given)	STAT3 act 138.7
Fc1ccc(-c2csc(-c3ccccn3)n2)cc1F	STAT1 act 140.5
O=C(c1ccccc1SCc1ccccc1)N1CCCCCC1	none
CCCn1c(C)cc(C(=O)CSc2nc3ccccc3c(=O)n2Cc2ccco2)c1C	none
Cc1ccc(NC(=O)NNC(=O)c2ccccc2)cc1	none
O=C(CN1CCOCC1)Nc1ccc(Oc2ccccc2)cc1	none
CN(/N=C/c1ccc([N+](=O)[O-])o1)c1ccccc1	STAT1 act 135
N#C/C(=C\Nc1ccc2c(c1)OCCO2)c1nc(-c2ccccc2)cs1	none
CC(/C=C1\SC(=O)N(CCCC(=O)O)C1=O)=C\c1ccccc1	STAT1 inh 35.8, STAT3 inh 83.7
CCCOc1ccc(C(=O)Nn2c(C)nc3ccccc3c2=O)cc1	none
CCC(=O)n1nc(-c2ccc(Cl)cc2)nc1SC	none
CC(C)CC(N=Cc1c(O)c2ccccc2oc1=O)C(=O)O (stereo not given)	none
C#CCOC(=O)C[N+](C)(C)CC#Cc1ccccc1	none
Nc1n[nH]c(N)c1N=Nc1ccc(F)cc1	none
O=C(/C=C/Nc1cccc([N+](=O)[O-])c1)c1cccs1	APP 5'UTR act 184, STAT3 act 146, NF-kB expr up 7.5, STAT1 act 139
Cc1ccc2nc(/C(C#N)=C\c3ccc(N4CCOCC4)o3)[nH]c2c1	STAT1 act 145.3
CC(C)Cc1cc(C(=O)NCc2ccco2)no1	STAT1 act 130 (no result: STAT3 act, STAT3 inh)
CCc1ccc(/C=N\NC(=O)c2ccc(Br)o2)s1	STAT1 act 146.0
CCC(=O)Nc1nc2ccc(S(C)(=O)=O)cc2s1	STAT1 act 131.3
Cc1ccccc1Nc1nc(N)nc(CSc2nc3ccccc3c(=O)n2C)n1	none
Cc1ccc(SCC(=O)Nc2ccc(N3CCN(C)CC3)c(F)c2)cc1	STAT1 act 133.2
Cc1nc(NC(=O)c2ccc([N+](=O)[O-])cc2Cl)sc1C(=O)N(C)C	none
CN=C1S/C(=C\c2cn(CC(=O)OC)c3ccccc23)C(=O)N1C	STAT3 act 135
c1ccc(-n2ncc3c(NCc4cccs4)ncnc32)cc1	STAT1 act 138
CNc1ccc(/C=C(\C#N)c2ccccn2)cc1[N+](=O)[O-]	STAT1 act 138.8
CC1=CCC(/C=N\Nc2nnc3c(n2)[nH]c2ccccc23)CC1 (stereo not given)	none
Cc1ccc(-c2csc(NC(=S)NC(=O)c3cccs3)n2)cc1	none
O=c1[nH]c2ccc(Cl)cc2c(O)c1-c1ccccc1	STAT1 inh 45, STAT3 inh 83
Cc1nn(C)cc1C(C(=O)NC1CCCCC1)N(Cc1ccc(F)cc1)C(=O)c1cnccn1 (stereo not given)	none
COC(=O)c1ccc(C(=O)NC(=S)Nc2ccc3nc(SC)sc3c2)cc1	none
Cc1ccc(N=c2sc(C)c(C)n2C)cc1	STAT1 act 133
Cc1cccc(NC(=O)c2cnc3sccn3c2=O)c1C	STAT1 act 135.7
O=C(/C=C/c1nc2ccccc2s1)N1CCCCCC1	STAT1 act 132
COc1ccc(C(=O)CSc2nc3[nH]ncc3c(=O)[nH]2)cc1	none
COc1ccc2nc(NC3=NCCC3)sc2c1	STAT1 act 136
CCN(Cc1ccncc1)Cc1nc(Cc2ccccc2Cl)no1	none
COc1ccc(-c2nnc(N(C)C(=O)C3CCOC3)s2)cc1 (stereo not given)	APP 5'UTR act 157.4
CCOC(=O)c1ccc(N/C=C/C(=O)c2ccccc2)cc1	APP 5'UTR act 164.3, NF-kB expr up 4.75
Cn1c(SCc2ccccn2)nnc1-c1cnccn1	none
Nc1nc(CSC(=S)N2CCOCC2)nc(Nc2ccccc2)n1	STAT1 act 131
CCOc1ccc(NC(=O)c2ccco2)cc1	NF-kB expr up 3.88
Cc1ccc2nc(-c3ccc(NC(=O)CN4CCN(C(=O)c5ccco5)CC4)cc3)sc2c1	APP 5'UTR act 149, NF-kB expr up 4.4
CN(C(=O)c1ccco1)c1nnc(C23CC4CC(CC(C4)C2)C3)s1	STAT3 act 133.3, STAT1 act 139.5
COc1cccc2cc(NC(=O)C3CCCCC3)c(=O)oc12	STAT1 act 131
CC(C)c1ccccc1NC(=S)NCc1ccncc1	none
Cc1ccc2[nH]c3c(c2c1)CN(C(=O)CN1CCCc2ccccc21)CC3	STAT3 act 133
